# Results as given in paper PMC3401285 (Bioorganic & medicinal chemistry letters, 2012).
# Legend:
# Type in all cases: cell-based
# M5 = biological target: T1, M5 (Homo sapiens, UniProt P08912); experiment: Muscarinic selectivity panel, calcium mobilization; conditions: concentration up to 30 µM
# T1 sequence (P08912 1-532): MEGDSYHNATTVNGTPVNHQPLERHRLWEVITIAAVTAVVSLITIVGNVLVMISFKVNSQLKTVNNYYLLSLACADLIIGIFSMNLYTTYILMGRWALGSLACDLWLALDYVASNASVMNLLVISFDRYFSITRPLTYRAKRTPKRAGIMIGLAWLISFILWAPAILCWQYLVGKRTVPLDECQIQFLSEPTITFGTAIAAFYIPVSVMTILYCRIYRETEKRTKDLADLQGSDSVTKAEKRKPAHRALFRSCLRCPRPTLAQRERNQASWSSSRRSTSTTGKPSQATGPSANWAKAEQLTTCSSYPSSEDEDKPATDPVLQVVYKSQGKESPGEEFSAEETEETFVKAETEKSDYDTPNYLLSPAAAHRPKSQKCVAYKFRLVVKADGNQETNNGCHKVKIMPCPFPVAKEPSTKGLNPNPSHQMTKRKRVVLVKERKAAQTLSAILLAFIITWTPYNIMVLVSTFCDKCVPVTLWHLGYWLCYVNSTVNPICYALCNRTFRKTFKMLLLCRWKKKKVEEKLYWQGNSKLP
# Procedure, shortened: (§1)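 CHO cells stably expressing the human receptor (M1 transfected into CHO K1; M3 and M5 lines donated), grown in Ham's F-12, 10% heat-inactivated FBS, 20 mM HEPES, 500 µg/mL G418. Cells plated at 15,000/well overnight (37 °C, 5% CO2), then loaded 45 min at 37 °C with Fluo-4 AM in HBSS, 20 mM HEPES, 2.5 mM probenecid. Compound preincubated 144 s (0.3% DMSO final) before ACh; calcium read kinetically at 37 °C.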
# M2 = biological target: T2, M2 (Homo sapiens, UniProt P08172); experiment: Muscarinic selectivity panel, calcium mobilization; conditions: concentration up to 30 µM
# T2 sequence (P08172 1-466): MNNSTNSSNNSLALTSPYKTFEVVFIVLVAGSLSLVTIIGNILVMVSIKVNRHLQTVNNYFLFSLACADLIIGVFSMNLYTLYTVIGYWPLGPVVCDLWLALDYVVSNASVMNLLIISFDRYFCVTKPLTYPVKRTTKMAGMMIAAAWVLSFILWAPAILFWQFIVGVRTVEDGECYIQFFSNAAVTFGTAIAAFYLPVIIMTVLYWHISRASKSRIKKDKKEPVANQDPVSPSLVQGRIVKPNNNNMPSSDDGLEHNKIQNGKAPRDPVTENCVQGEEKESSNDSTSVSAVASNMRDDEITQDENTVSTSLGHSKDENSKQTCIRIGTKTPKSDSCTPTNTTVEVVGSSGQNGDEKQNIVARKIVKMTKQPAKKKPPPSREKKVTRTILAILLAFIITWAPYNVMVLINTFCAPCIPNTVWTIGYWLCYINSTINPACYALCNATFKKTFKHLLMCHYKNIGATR
# Procedure, shortened: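 CHO cells stably expressing human M2 and cotransfected with chimeric Gqi5, grown in Ham's F-12, 10% heat-inactivated FBS, 20 mM HEPES, 500 µg/mL G418 plus 500 µg/mL hygromycin B. Plated at 15,000 cells/well overnight (37 °C, 5% CO2), then Fluo-4 AM loaded 45 min at 37 °C in HBSS, 20 mM HEPES, 2.5 mM probenecid. Compound preincubated 144 s (0.3% DMSO final) before ACh; fluorescence read at 37 °C.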
# M3 = M3 (Homo sapiens, UniProt P20309); experiment: Muscarinic selectivity panel, calcium mobilization; conditions: concentration up to 30 µM
# M3, sequence (P20309 whole entry): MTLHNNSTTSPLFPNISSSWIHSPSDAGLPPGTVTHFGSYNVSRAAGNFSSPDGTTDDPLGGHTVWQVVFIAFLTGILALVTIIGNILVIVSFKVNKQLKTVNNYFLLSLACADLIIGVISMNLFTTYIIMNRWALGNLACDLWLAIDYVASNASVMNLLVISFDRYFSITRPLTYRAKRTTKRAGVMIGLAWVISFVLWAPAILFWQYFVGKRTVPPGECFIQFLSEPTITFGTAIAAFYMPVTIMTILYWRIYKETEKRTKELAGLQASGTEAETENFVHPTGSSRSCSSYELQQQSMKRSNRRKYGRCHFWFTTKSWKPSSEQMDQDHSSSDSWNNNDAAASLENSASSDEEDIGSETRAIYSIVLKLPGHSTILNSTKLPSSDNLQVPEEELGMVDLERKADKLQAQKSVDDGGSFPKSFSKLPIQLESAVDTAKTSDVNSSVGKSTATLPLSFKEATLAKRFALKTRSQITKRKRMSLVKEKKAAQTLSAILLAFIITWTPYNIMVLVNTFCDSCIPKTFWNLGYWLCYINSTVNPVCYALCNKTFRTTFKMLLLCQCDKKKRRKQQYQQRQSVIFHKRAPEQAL
# Procedure, shortened: as §1
# M1 = biological target: T3, M1 (Homo sapiens, UniProt P11229); experiment: Muscarinic selectivity panel, calcium mobilization; conditions: concentration up to 30 µM
# T3 sequence (P11229 1-460): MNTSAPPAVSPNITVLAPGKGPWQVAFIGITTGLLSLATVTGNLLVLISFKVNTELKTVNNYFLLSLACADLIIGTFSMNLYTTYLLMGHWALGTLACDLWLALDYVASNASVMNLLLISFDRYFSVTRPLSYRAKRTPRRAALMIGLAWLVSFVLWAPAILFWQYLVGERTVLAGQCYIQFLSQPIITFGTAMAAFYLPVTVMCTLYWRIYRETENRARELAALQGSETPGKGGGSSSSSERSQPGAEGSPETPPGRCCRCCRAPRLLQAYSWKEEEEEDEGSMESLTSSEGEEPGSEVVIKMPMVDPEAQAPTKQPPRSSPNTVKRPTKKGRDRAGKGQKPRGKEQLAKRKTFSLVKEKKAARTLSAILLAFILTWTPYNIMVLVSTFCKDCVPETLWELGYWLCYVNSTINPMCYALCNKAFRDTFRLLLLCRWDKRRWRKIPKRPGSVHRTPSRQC
# Procedure, shortened: as §1
# human M4 receptor = biological target: T4, human M4 receptor (Homo sapiens, UniProt P08173); experiment: Calcium mobilization assay, potency determination; conditions: for %AChmax ± SEM: efficacy as % of maximal ACh response, hM4; for hM4 PAM activity (in words): hM4, text statement
# T4 sequence (P08173 1-479): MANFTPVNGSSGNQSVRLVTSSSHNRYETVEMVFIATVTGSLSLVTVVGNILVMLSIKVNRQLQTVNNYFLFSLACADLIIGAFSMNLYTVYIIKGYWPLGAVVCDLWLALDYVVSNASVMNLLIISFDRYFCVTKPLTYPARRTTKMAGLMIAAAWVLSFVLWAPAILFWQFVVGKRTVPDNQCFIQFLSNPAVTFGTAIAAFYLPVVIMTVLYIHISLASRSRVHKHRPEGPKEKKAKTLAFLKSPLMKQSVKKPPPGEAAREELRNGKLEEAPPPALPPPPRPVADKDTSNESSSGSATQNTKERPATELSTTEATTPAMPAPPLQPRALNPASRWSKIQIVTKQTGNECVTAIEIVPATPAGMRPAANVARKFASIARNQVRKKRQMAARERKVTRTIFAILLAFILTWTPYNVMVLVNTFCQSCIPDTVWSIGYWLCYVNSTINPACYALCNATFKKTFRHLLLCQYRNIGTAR
Compound,%AChmax ± SEM (human M4 receptor),hM4 PAM activity (in words) (human M4 receptor),also measured
"COc1ccc(C)c2sc(NC(=O)c3ccncc3)nc12 [Compound 21, N-(4-methoxy-7-methylbenzo[d]thiazol-2-yl)isonicotinamide]",,,activity at M5 (M5): inactive; activity at M2 (M2): inactive; activity at M3 (M3): inactive; activity at M1 (M1): inactive
COc1ccc(C)c2sc(C(=O)NC3CCCC3)nc12 [Compound 48],Weak,,
COc1ccc(C)c2sc(NC(=O)C3CCCOC3)nc12 (centres unmarked) [Compound 17],,deleterious to activity,
COc1ccc(C)c2sc(NC(=O)C(C)C)nc12 [Compound 7],Weak,,
COc1ccc(C)c2sc(NC(=O)C3CCCCO3)nc12 (centres unmarked) [Compound 16],,deleterious to activity,
COc1ccc(C)c2sc(C(=O)NC3COC3)nc12 [Compound 49],Weak,,
COc1ccc(C)c2sc(C(=O)Nc3ccncc3)nc12 [Compound 44],Weak,,
O=C(Nc1nc2ccccc2s1)C1CCCCO1 (centres unmarked) [Compound 50],,not tolerated,
